The target in this assay is T1, Gonadotropin-releasing hormone receptor (Homo sapiens, UniProt P30968).
T1 sequence (P30968 whole entry): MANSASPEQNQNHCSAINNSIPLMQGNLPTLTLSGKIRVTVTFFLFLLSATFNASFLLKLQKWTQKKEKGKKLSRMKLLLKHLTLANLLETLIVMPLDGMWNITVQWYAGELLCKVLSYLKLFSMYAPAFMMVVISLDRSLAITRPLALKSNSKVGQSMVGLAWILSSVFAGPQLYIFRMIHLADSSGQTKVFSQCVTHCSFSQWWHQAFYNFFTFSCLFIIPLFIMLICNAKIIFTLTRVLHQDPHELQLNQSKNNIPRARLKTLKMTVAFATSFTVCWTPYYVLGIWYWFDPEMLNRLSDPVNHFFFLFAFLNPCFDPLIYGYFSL
The assay is described as follows: The Compound was tested for the concentration to inhibit 50% of [125 I ]leuprorelin binding to the cloned human Leutinizing releasing hormone receptor (LHRH) receptor. The procedure, abridged: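 Membranes from CHO cells stably expressing cloned human LHRH receptor (0.2 mg/mL) incubated with [125I]leuprorelin (0.15 nM) and graded compound in Tris/EDTA/BSA buffer with protease inhibitors, pH 7.5, 60 min at 25 °C. Filtration on PEI-coated glass fiber, gamma counting. Nonspecific binding with 1 µM unlabeled leuprorelin. IC50 from pseudo-Hill fit. Means of ≥3 determinations.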

Results on 1 molecule are retold here after ChEMBL document CHEMBL1131311, “Discovery of a novel, potent, and orally active nonpeptide antagonist of the human luteinizing hormone-releasing hormone (LHRH) receptor” (J Med Chem, 1998).

The structures appear in SMILES notation.

In the case of `CCOC(=O)c1cn(Cc2c(F)cccc2F)c2sc(-c3ccc(N)cc3)c(CN(C)Cc3ccccc3)c2c1=O`, the IC50 was found to be 4 nM.
